Assay [1] concerns the target D(1A) dopamine receptor (Rattus norvegicus) (UniProt P18901). Nature of the assay: The ability of a compound to stimulate dopamine-sensitive rat caudate adenylate cyclase or to antagonise the stimulant of dopamine was used as measure of D1 efficacy. The class given is functional.
Assay [2] addresses D(2) dopamine receptor (Bos taurus) (UniProt P20288). Description: Affinity for Dopamine receptor D2 was evaluated from the ability to displace [3H]spiroperidol from homogenized bovine pituitary. The gist of the method:
(§1)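 Bovine anterior pituitary homogenate with [3H]spiroperidol ~0.25 nM. Screened at 10^-5 and 10^-7 M; where displacement was 50% or more, IC50 was determined. KBind = IC50/(1 + L/KD), spiroperidol KD 0.3 nM.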

For assay [3], the target named is D(1A) dopamine receptor (Rattus norvegicus) (UniProt P18901). Description: Affinity for Dopamine receptor D1 binding sites was evaluated in a test involving displacement of [3H]- fenoldopam in rat striatum. The class given is tissue-based. Background: Loss of bound radioactivity is the signal in a displacement assay; it reports binding, not function.
For assay [4] the target is unchanged. Description: Stimulation of dopamine-sensitive rat caudate adenylate cyclase or antagonism of dopamine stimulus as measure of D1 efficacy; No stimulation. The class given is functional.
The species entered for assay [5] is Oryctolagus cuniculus. Nature of the assay: The D2 efficacy was evaluated in isolated perfused rabbit ear artery test; No response at 1 uM. It is filed as functional. Summed up:
(§2)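 Isolated perfused rabbit ear artery given brief intermittent nerve stimulation; concentration-dependent inhibition of the constrictor response measured. EC50 is the concentration giving 50% inhibition of constriction. Antagonist KB values for (S)-sulpiride determined by the Furchgott method, in nM.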

In assay [6] the target is D(2) dopamine receptor (Bos taurus) (UniProt P20288). Description: Affinity for Dopamine receptor D2 was evaluated from the ability to displace [3H]spiroperidol from homogenized bovine uM. The note with it: concentration not given here. Summed up:
as §1

The species entered for assay [7] is Oryctolagus cuniculus. Description: The D2 efficacy was evaluated in isolated perfused rabbit ear artery test. It is filed as functional. The conditions noted are these: read-out: ED50 (the source's name). The gist of the method: as §2

The structures appear in SMILES notation. Activity calls are given as the source filed them. No cut-off for these calls is given here. Some results are limits rather than exact numbers.

The term inhibition denotes the drop in the measured response relative to a control, in per cent.

Sequence of D(1A) dopamine receptor (Rattus norvegicus) (P18901 whole entry): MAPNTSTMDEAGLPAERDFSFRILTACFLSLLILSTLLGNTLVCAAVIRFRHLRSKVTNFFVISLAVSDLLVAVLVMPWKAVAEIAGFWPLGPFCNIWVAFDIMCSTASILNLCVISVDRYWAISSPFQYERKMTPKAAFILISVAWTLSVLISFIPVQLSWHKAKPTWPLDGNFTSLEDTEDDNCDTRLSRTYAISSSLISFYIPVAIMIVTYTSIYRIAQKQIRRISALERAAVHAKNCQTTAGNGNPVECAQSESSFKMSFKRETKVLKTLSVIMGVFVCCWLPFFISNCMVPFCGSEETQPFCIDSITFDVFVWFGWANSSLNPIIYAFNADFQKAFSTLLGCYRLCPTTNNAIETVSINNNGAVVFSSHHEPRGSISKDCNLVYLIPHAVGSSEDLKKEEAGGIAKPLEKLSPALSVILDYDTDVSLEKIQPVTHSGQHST
Sequence of D(2) dopamine receptor (Bos taurus) (P20288 whole entry): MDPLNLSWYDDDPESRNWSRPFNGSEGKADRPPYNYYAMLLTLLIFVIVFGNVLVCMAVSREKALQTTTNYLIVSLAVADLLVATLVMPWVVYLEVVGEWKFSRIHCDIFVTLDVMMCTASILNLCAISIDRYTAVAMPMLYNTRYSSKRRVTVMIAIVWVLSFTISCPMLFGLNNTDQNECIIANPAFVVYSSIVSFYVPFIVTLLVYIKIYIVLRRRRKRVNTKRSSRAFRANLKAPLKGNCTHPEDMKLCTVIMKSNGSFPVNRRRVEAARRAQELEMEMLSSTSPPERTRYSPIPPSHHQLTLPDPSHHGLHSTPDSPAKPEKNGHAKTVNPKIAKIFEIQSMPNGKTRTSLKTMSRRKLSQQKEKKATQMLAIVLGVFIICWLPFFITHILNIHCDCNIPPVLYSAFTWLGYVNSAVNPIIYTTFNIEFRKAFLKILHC

Molecule `NC1CCc2cc(O)c(O)cc2C1` (stereo not drawn) returned an ED50 in assay [1] of 2.7 µM. Also, the K Bind in assay [2] came out at 0.21 µM; in assay [3], 0.07 µM.
Take `CN(C)C1CCc2c(ccc(O)c2Cl)C1` (stereo not drawn): the K Bind in assay [2] was 3.5 µM; in assay [3], 5.95 µM.
With `CCCN(CCC)C1CCc2cc(Cl)c(O)c(Cl)c2C1` (stereo not drawn), the K Bind was 10.4 µM in assay [2] and more than 10 µM in assay [3]. Also, the ED50 result in assay [4] was “inactive”.
Take `CCCN(CCC)C1CCc2c(ccc(O)c2Cl)C1` (stereo not drawn): the K Bind in assay [2] amounted to 0.85 µM; in assay [3], 2.25 µM.
`NC1CCc2cc(Cl)c(O)cc2C1` (stereo not drawn): the ED50 result (in the assay filed under Oryctolagus cuniculus [5]; in assay [4]) was “inactive” each time. Besides, the figures for the K Bind in assay [2] and in assay [3] were 1.05 µM and 1.44 µM, respectively.
Take `NC1CCc2cc(Cl)c(O)c(Cl)c2C1` (stereo not drawn): in assay [6], the inhibition is 30%. In assay [3], this molecule had a K Bind of 2.97 µM.
In the case of `CCCN(CCC)C1CCc2cc(F)c(O)cc2C1` (stereo not drawn), the K Bind in assay [2] was 0.43 µM; in assay [3], 1.74 µM.
In the case of `CN(C)C1CCc2cc(Cl)c(O)c(Cl)c2C1` (stereo not drawn), the inhibition in assay [6] is 29%. Further, the K Bind in assay [3] is more than 20 µM.
On to `NC1CCc2cc(O)c(Cl)cc2C1` (stereo not drawn), for which the K Bind was determined as 4.47 µM in assay [2] and 1.97 µM in assay [3]. Further, the ED50 entry in assay [4] was “inactive”.
Consider `CN(C)C1CCc2cc(F)c(O)cc2C1` (stereo not drawn), for which the K Bind came to 0.47 µM in assay [2] and 0.76 µM in assay [3].
In the case of `NC1CCc2cc(F)c(O)cc2C1` (stereo not drawn), the K Bind in assay [2] was 0.66 µM; in assay [3], 0.37 µM.
For `Oc1ccc(CCNC2CCc3cc(O)c(O)c(Cl)c3C2)cc1` (stereo not drawn), in that order: 0.41 µM and 0.145 µM.
Taken in the same sequence, the figures for `CCCN(CCC)C1CCc2cc(O)c(O)c(Cl)c2C1` (stereo not drawn) were 0.24 µM and 0.62 µM.
Consider `CN(C)C1CCc2cc(Cl)c(O)cc2C1` (stereo not drawn), for which the K Bind in assay [2] was found to be 1.55 µM; in assay [3], 2.63 µM. In assay [4], the ED50 entry was “inactive”.
For `CCCN(CCc1ccc(O)cc1)C1CCc2cc(O)c(O)c(Cl)c2C1` (stereo not drawn), the values for the K Bind in assay [2] and in assay [3] were 0.033 µM and 0.27 µM, respectively.
`NC1CCc2cc(O)c(O)c(F)c2C1` (stereo not drawn): the ED50 in assay [1] turned out to be 2.2 µM. The K Bind in assay [2] was found to be 1.27 µM; in assay [3] it was 0.062 µM.
For `NC1CCc2c(ccc(O)c2Cl)C1` (stereo not drawn), the K Bind was 11.6 µM in assay [2] and more than 10 µM in assay [3].
`NC1CCc2c(cc(O)c(O)c2F)C1` (stereo not drawn) came in with an ED50 in assay [1] of 1.6 µM. Besides, the figures for the K Bind in assay [2] and in assay [3] were 0.52 µM and 0.074 µM, respectively.
For the molecule `NC1CCc2cc(O)c(O)c(Cl)c2C1` (stereo not drawn), the EC50 in the assay listed under Oryctolagus cuniculus [7] worked out at 536 µM. In addition, the ED50 in assay [1] was 1.4 µM. In addition, the K Bind in assay [2] is 3.16 µM; in assay [3], 0.043 µM.
With `NC1CCc2c(cc(O)c(O)c2Cl)C1` (stereo not drawn), the K Bind turned out to be 0.47 µM in assay [2] and 0.84 µM in assay [3]. The ED50 entry in assay [4] was “inactive”.
For `CN(C)C1CCc2cc(O)c(Cl)cc2C1` (stereo not drawn), in that order: 0.09 µM, 2.3 µM and “inactive”.
In assay [1], `NCCc1ccc(O)c(O)c1` registered an ED50 of 3.5 µM.
For `CCCN(CCC)C1CCc2cc(O)c(Cl)cc2C1` (stereo not drawn), the K Bind in assay [2] amounted to 0.9 µM; in assay [3], 8.23 µM. Further, the ED50 entry in assay [4] is “inactive”.
As to `CCCN(CCC)CC1CCc2cc(F)c(O)cc2C1` (stereo not drawn), the K Bind was 14.1 µM in assay [2] and more than 50 µM in assay [3].
As for `CCCN(CCC)C1CCc2cc(Cl)c(O)cc2C1` (stereo not drawn), the K Bind in assay [2] turned out to be 1.63 µM; in assay [3], 4.71 µM. In addition, the ED50 result in assay [4] is “inactive”.
